The source of these data is PubChem BioAssay.

A short description of experiment [1]: inhibitors of TNFa-induced NFkB p65 translocation, primary screen, imaging, HUVEC, MLSMR starter and 10KST1 sets (AID 438;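 active = inhibition above 20% together with a positive visual image hit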;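 note: compound added about 3h40 before a 20 min TNFalpha stimulation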;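 for inhibition: signal is the nuclear over cytoplasmic p65 intensity ratio per well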). Conditions: HUVEC TNFa-induced p65 nuclear translocation; cell count: measured here: nuclei count (cytotoxicity indicator), at 2.08 µM; inhibition: at 2 µM, stronger effect = higher value, 0% TNFa-plus-vehicle, 100% no-TNFa wells.
Experiment [2] is described as follows: reduction of polyQ htt aggregates in cells – imaging, exon1htt(103Q)mCFP cells, high-content imaging, primary screen (AID 483;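 active = visual image review flags a hit and inhibition of aggregation exceeds 20%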;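 note: compound exposure lasted 3 days before fixation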;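 for nuclei count: percent of the per-plate median nuclei count of sample wells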). Particulars: exon1htt(103Q)mCFP cell line, aggregate imaging, at 2 µM; inhibition of aggregation: stronger effect = higher value; nuclei count: measured here: cell count, toxicity.
Experiment [3] can be described thus: endothelial E-selectin expression blockers – imaging, HUVEC, immunofluorescence, MLSMR starter and 10KST1 sets, primary screen (AID 487;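 active = visually confirmed hit in the image check and inhibition above 20%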;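 for inhibition: signal is fraction of cell area covered by stained E-selectin grains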;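 for nuclei count: 100% = median nuclei count of all wells on the same plate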). Conditions: HUVEC TNFalpha-induced E-selectin immunofluorescence imaging, at 2 µM; inhibition: stronger effect = higher value; nuclei count: measured here: cell number, toxicity.
Experiment [4] addresses Voltage-gated potassium channel subunit beta-2 (Rattus norvegicus) (UniProt P62483). Description: inhibitors of rat Kvbeta2 reductase activity – biochemical, NADPH fluorescence, primary screen (AID 622;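 active = fluorescence slope higher than the sample average by over 3 SD, cut at about -0.22 in these data, passing the limit was not always enough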;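 note: slope of raw intensity against log time taken from 70 to 1610 s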). Particulars: recombinant KvBeta, 4-cyanobenzaldehyde reduction, at 10 µM, stronger effect = higher value.
The target is the same in experiment [5]. Description: enhancers of rat Kvbeta2 NADPH turnover – biochemical, NADPH fluorescence, primary screen (AID 623;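 active = NADPH fluorescence slope more negative than the mean of all samples by about 3 SD, 99.7% confidence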;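 note: fluorescence intensity change per second fitted from 20 to 320 s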). Particulars: Recombinant KvBeta, NADPH fluorescence decrease slope, 10 min; at 10 µM; stronger effect = lower value.
For experiment [6], the target named is Muscarinic acetylcholine receptor M4 (Homo sapiens) (UniProt P08173). The experiment in a line: M4-linked GIRK flux change, two-sided – cell-based, HEK293 M4/GIRK, thallium flux, BTC-AM, M4 allosteric agonist project, primary screen (AID 625).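 Note: thallium influx through GIRK channels coupled to M4 in HEK293 cells with BTC-AM dye.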 Particulars: at 10 µM, actives lie on both sides. The method in brief: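 Material – HEK293 cells with M4 receptor and GIRK channels · Buffer or medium – pH 7.3 thallium assay buffer · Doses – one dose, 10 µM final · Timing – cells overnight at 37 °C, BTC-AM loading 1 h, reads 2 min total · Measured by – kinetic fluorescence with BTC-AM dye · Controls – carbachol and DMSO controls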
Chain of Muscarinic acetylcholine receptor M4 (Homo sapiens) (P08173 whole entry, looked up): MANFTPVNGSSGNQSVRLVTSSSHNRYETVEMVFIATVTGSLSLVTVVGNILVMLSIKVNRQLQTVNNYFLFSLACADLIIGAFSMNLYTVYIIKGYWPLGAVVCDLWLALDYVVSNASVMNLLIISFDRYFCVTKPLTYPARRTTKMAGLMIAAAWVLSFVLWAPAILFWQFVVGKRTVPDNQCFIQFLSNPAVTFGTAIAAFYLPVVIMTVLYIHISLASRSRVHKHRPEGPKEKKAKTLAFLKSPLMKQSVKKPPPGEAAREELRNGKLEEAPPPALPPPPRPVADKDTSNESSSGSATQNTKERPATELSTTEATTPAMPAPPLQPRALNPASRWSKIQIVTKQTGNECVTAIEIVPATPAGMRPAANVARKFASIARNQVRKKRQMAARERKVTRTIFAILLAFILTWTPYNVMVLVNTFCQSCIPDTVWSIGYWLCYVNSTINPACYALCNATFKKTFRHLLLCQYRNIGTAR

Experiment [7] in a line: blockers of RIG-like receptor reporter activation – cell-based, Sendai virus stimulus, luciferase, 10K MLSCN set, TLR/RLR signaling modifier project, primary screen (AID 602276;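 active = inhibition at or above 50% at 10 µM; inactive = inhibition below 50%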;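 note: firefly luciferase from ISG56 promoter only with Renilla not read in this screen; 0% = Sendai virus plus DMSO and 100% = medium plus DMSO without virus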). Particulars: HEK293 RL24 IRF3 luciferase reporter, at 10 µM, stronger effect = higher value. Background: In a reporter assay the amount or activity of a reporter protein is the signal.
The nature of experiment [8]: TLR3 IRF3 reporter activation blockers – cell-based, poly I:C stimulus, luciferase, 10K MLSCN set, primary screen (AID 602277;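 active = inhibition of the reporter signal at or above 50%; inactive = inhibition below 50%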). Particulars: HEK293-TLR3 RL24 IRF3 luciferase reporter, at 10 µM, stronger effect = higher value.

Structures are written as SMILES. The source made the active and inactive calls.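 Rule for the calls, unless noted: active = fluorescence slope after compound addition differing from the mean of all tested samples at 99.7% confidence, mostly higher but some lower; inactive = the rest.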

Chain of Voltage-gated potassium channel subunit beta-2 (Rattus norvegicus) (P62483 whole entry, looked up): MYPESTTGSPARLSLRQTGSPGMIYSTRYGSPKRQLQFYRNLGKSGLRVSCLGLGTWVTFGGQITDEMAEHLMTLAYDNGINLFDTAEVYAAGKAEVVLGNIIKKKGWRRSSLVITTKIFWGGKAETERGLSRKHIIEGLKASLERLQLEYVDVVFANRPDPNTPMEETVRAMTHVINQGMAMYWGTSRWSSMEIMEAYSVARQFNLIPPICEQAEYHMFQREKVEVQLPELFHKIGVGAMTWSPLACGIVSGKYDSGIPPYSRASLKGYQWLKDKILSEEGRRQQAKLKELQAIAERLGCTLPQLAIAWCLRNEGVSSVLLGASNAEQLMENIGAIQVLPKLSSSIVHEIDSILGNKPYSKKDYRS

As for `COc1cccc2cc(C(=O)Nc3cccnc3N3CCOCC3)c(=O)oc12`, the cell count in experiment [1] was found to be 348. The inhibition in experiment [1] was -10.5% (inactive); in experiment [3], -32.3% (inactive); in experiment [7], 10.7% (inactive); in experiment [8] it was 4.05% (inactive). Besides, the inhibition of aggregation in experiment [2] was -13.5% (inactive). Besides, the nuclei count in experiment [2] was determined as 48.9%; in experiment [3], 98.9%. The fluorescence slope in experiment [4] was -0.573 (inactive); in experiment [6], 0.00618 (inactive). In addition, the NADPH fluorescence slope in experiment [5] is 1.5e-05 (inactive).

As for `COc1ccc(S(=O)(=O)NC2CCCCC2)c(C)c1C`, the cell count in experiment [1] was 426. Also, the inhibition was 8.4% (inactive) in experiment [1], 65.4% (inactive) in experiment [3], 20.3% (inactive) in experiment [7] and 26.9% (inactive) in experiment [8]. Also, the inhibition of aggregation in experiment [2] is -3% (inactive). Besides, the nuclei count in experiment [2] was determined as 101%; in experiment [3], 108%. For the same compound, the fluorescence slope in experiment [4] was -0.557 (inactive); in experiment [6], 0.00523 (inactive). In experiment [5], the NADPH fluorescence slope was 1.8e-05 (inactive).

Turning to `CCOC(=O)CSC1=Nc2ccccc2C2=NC(CC(=O)NCc3ccc(OC)cc3)C(=O)N12` (stereo not drawn), the cell count in experiment [1] stood at 463. The inhibition in experiment [1] is -13.6% (inactive); in experiment [3] it was -23.1% (inactive); in experiment [7], 10.6% (inactive); in experiment [8], 20.5% (inactive). The inhibition of aggregation in experiment [2] is -2.2% (inactive). Also, the nuclei count in experiment [2] worked out at 64.2%; in experiment [3], 91.7%. The fluorescence slope is -0.476 (inactive) in experiment [4] and 0.00508 (inactive) in experiment [6]. In addition, the NADPH fluorescence slope in experiment [5] was -8e-06 (inactive).

For the compound `CC(=O)N1CCc2cc(S(=O)(=O)NC(C(=O)NCc3ccccc3)C(C)C)ccc21` (stereo not drawn), the cell count in experiment [1] stood at 579. Further, the inhibition was -3.8% (inactive) in experiment [1], 22.1% (inactive) in experiment [3], 10.6% (inactive) in experiment [7] and 15.4% (inactive) in experiment [8]. Also, in experiment [2], the inhibition of aggregation is 23.8% (inactive). In addition, the figures for the nuclei count in experiment [2] and in experiment [3] were 110% and 94.8%, respectively. The results for the fluorescence slope in experiment [4] and in experiment [6] were -0.587 (inactive) and 0.00584 (inactive), respectively. In addition, the NADPH fluorescence slope in experiment [5] is -1.2e-05 (inactive).

Regarding `[O-][n+]1onc2c1CCc1nnc(-c3ccccc3)cc1-2`, the cell count in experiment [1] was 320. The inhibition was -0.8% (inactive) in experiment [1], -7.3% (inactive) in experiment [3], -0.775% (inactive) in experiment [7] and -6.53% (inactive) in experiment [8]. Besides, the inhibition of aggregation in experiment [2] is 7.5% (inactive). The figures for the nuclei count in experiment [2] and in experiment [3] were 102% and 123%, respectively. The values for the fluorescence slope in experiment [4] and in experiment [6] were -0.598 (inactive) and 0.00387 (inactive), respectively. In addition, in experiment [5], the NADPH fluorescence slope was 2.3e-05 (inactive).

Consider `COc1ccccc1NS(=O)(=O)c1ccc(NC(=O)c2nc3ncccn3n2)cc1`, for which, in experiment [1], the cell count amounted to 266. Besides, the inhibition in experiment [1] was 8.8% (inactive); in experiment [3], -14% (inactive); in experiment [7], 17.6% (inactive); in experiment [8], 13.9% (inactive). Besides, the inhibition of aggregation in experiment [2] was 8.5% (inactive). Also, the nuclei count in experiment [2] amounted to 86.7%; in experiment [3], 93%. In addition, the fluorescence slope in experiment [4] was -0.571 (inactive); in experiment [6], 0.0057 (inactive). The NADPH fluorescence slope in experiment [5] is -7.6e-05 (inactive).

Turning to `COCCOC(=O)C1=C(C)Nc2ncnn2C1c1ccc(F)cc1` (stereo not drawn), in experiment [1], the cell count turned out to be 743. Further, the inhibition was -0.4% (inactive) in experiment [1], 12.9% (inactive) in experiment [3], 6.2% (inactive) in experiment [7] and 19.4% (inactive) in experiment [8]. Also, in experiment [2], the inhibition of aggregation is 24.6% (inactive). Also, the values for the nuclei count in experiment [2] and in experiment [3] were 71.5% and 124%, respectively. Further, the results for the fluorescence slope in experiment [4] and in experiment [6] were -0.369 (inactive) and 0.00592 (inactive), respectively. In addition, the NADPH fluorescence slope in experiment [5] was -0.000107 (inactive).

`COc1ccccc1CN1CC(C(=O)N2CCN(c3ccc(F)cc3)CC2)CC1=O` (stereo not drawn): in experiment [1], the cell count is 400. Further, the inhibition in experiment [1] is 72.8% (active); in experiment [3] it was -19.6% (inactive); in experiment [7], 16.3% (inactive); in experiment [8], 7.05% (inactive). Also, the inhibition of aggregation in experiment [2] was -14.7% (inactive). Further, the nuclei count is 101% in experiment [2] and 106% in experiment [3]. Moreover, the fluorescence slope in experiment [4] is -0.583 (inactive); in experiment [6], 0.00225 (inactive). The NADPH fluorescence slope in experiment [5] is -4.4e-05 (inactive).

A word on the inhibition: it is the change of the read-out against control, counted positive when it falls.
